Assay results published in ChEMBL document CHEMBL4346745, “Urea moiety as amide bond mimetic in peptide-like inhibitors of VEGF-A165/NRP-1 complex” (Bioorg Med Chem Lett, 2019).
Numbered stars: 1 amine (or outer) side, 2 acyl side, 3 side chain; on linkers, the order of the positions; unused ones are H or OH. Square brackets hold non-standard residues; d marks the D form. Side chains are listed from the residue outwards. Peptide text beside a SMILES is read from it. * marks the point of attachment. X1 = N=C(N)NCCC[C@H](N)CN*; ΔPro = O=C(O)[C@@H]1C=CCN1; Dab = NCC[C@H](N)C(=O)O; CO = O=C([*:1])[*:2]

Legend:
[1] = Retention time in human plasma treated with 1 uM (S)-5-guanidino-2-((S)-1-((6S,15S,18R)-1,6,15-triamino-18-(2-aminoethyl)-1-imino-9,16-dioxo-2,8,10,17-tetraazanonadecane)-2,3-dihydro-1H-pyrrole-2-carboxamido)pentanoic acid at 1 uM after 96 hrs by LC-MS analysis; format: ADME, cell-free
Procedure, shortened: (§1)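 Compounds incubated in human plasma at 37 °C; aliquots withdrawn at selected time intervals up to 96 h and analysed by RP-HPLC and LC-MS to follow parent loss and the fragments formed.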

[2] = molecular target: Neuropilin-1 (Homo sapiens, UniProt O14786); test: Inhibition of biotinylated human VEGF-A165 binding to recombinant human NRP1 receptor after 2 hrs by chemiluminescence analysis relative to control
Chain of Neuropilin-1 (O14786 whole entry): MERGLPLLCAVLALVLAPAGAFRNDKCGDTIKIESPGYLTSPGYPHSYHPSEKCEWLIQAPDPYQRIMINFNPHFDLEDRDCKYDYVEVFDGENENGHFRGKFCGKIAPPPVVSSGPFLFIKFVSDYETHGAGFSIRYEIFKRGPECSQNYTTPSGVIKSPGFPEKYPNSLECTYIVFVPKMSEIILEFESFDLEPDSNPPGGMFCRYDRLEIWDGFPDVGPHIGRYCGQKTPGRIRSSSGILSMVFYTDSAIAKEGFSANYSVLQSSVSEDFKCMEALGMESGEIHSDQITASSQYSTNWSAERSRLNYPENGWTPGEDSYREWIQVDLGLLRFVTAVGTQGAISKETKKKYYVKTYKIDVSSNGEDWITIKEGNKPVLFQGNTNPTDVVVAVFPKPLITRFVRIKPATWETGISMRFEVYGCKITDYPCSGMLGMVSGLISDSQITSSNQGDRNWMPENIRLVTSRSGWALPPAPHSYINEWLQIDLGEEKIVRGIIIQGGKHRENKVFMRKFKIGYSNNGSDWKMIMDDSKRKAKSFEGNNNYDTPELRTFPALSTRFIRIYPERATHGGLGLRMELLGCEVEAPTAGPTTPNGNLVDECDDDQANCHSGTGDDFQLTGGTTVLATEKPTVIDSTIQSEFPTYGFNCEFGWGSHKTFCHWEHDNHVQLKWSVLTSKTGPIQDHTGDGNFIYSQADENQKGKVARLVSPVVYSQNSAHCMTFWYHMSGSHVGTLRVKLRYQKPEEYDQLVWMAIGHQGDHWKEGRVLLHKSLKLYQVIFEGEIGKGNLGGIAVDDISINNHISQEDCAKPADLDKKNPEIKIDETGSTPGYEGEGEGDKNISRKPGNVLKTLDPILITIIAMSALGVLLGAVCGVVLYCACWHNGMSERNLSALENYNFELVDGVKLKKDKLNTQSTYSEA
Procedure, shortened: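 ELISA-like competition format with chemiluminescent read-out of VEGF-A165 bound to NRP-1 in the presence of test peptidomimetic.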

[3] = Retention time in human plasma treated with 1 uM (S)-2-((S)-1-((S)-1-((S)-2-amino-6-(3-((S)-2-amino-5-guanidinopentyl)ureido)hexanoyl)pyrrolidine-2-carbonyl)pyrrolidine-2-carboxamido)-5-guanidinopentanoic acid at 1 uM after 96 hrs by LC-MS analysis; format: ADME, cell-free; procedure, shortened: as §1
[4] = Stability in human plasma assessed as enzymatic cleavage of Lys(epsilon)-Arg(U) bond at 1 uM after 96 hrs by LC-MS analysis; format: ADME, cell-free; procedure, shortened: as §1
[5] = Metabolic stability in human plasma assessed as compound remaining at 1 uM after 96 hrs by RP-HPLC and LC-MS analysis relative to control; format: ADME, cell-free; conditions: read-out: Stability; procedure, shortened: as §1
[6] = Drug metabolism in human plasma assessed as (S)-2-amino-6-(3-((S)-2-amino-5-guanidinopentyl)ureido)hexanoic acid metabolite formation at 1 uM after 96 hrs by LC-MS analysis; format: ADME, cell-free; procedure, shortened: as §1

Retention_time [1] [min]	IC50 [2] [µM]	Compound	other results
9.02		N=C(N)NCCC[C@H](N)CNC(=O)NCCCC[C@H](N)C(=O)N[C@@H](CCN)C(=O)N1CC=C[C@H]1C(=O)O	
	5.4	N=C(N)NCCC[C@H](N)CNC(=O)NCCCC[C@H](N)C(=O)N[C@H](CCN)C(=O)N1C2CCCCC2C[C@H]1C(=O)N[C@@H](CCCNC(=N)N)C(=O)O (stereo not given in full)	
0.98		N=C(N)NCCC[C@H](NC(=O)[C@@H]1C=CCN1C(=O)[C@@H](N)CCN)C(=O)O (H-[Dab]-[ΔPro]-Arg-OH)	
2.92		N=C(N)NCCC[C@H](N)CNC(=O)NCCCC[C@H](N)C(=O)O	Retention_time [3]: 3 min
	7.7	N=C(N)NCCC[C@H](N)CNC(=O)NCCCC[C@H](N)C(=O)N1CCC[C@H]1C(=O)N1CCC[C@H]1C(=O)N[C@@H](CCCNC(=N)N)C(=O)O (H-K([CO-X1])PPR-OH)	Stability [4]: Stable; remaining at 96 h, 1 µM [5]: 40 to 45%; Drug metabolism [6]: Metabolite_Detected
	26	N=C(N)NCCC[C@H](N)CNC(=O)NCCCC[C@H](N)C(=O)N[C@H](CCN)C(=O)N1CC[C@H]1C(=O)N[C@@H](CCCNC(=N)N)C(=O)O	
